In test [1] the target is T1, Adrenergic receptor alpha-1 (Rattus norvegicus, UniProt P15823+P23944+P43140).
T1 sequence (P15823 whole entry): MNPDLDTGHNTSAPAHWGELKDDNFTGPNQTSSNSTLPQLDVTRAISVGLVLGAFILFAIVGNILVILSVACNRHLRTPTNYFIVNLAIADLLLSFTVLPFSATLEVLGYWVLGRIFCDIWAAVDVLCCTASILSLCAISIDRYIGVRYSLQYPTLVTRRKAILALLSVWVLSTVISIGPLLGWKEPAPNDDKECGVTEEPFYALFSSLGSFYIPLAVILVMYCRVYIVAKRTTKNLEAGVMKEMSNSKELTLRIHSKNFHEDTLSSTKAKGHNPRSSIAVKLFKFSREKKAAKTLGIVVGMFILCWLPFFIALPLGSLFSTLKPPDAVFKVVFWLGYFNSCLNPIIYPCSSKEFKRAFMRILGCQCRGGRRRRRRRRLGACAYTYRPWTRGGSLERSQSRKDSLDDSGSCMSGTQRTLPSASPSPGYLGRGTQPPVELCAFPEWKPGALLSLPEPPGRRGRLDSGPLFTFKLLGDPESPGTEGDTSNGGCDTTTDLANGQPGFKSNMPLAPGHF
T1 sequence (P23944 whole entry): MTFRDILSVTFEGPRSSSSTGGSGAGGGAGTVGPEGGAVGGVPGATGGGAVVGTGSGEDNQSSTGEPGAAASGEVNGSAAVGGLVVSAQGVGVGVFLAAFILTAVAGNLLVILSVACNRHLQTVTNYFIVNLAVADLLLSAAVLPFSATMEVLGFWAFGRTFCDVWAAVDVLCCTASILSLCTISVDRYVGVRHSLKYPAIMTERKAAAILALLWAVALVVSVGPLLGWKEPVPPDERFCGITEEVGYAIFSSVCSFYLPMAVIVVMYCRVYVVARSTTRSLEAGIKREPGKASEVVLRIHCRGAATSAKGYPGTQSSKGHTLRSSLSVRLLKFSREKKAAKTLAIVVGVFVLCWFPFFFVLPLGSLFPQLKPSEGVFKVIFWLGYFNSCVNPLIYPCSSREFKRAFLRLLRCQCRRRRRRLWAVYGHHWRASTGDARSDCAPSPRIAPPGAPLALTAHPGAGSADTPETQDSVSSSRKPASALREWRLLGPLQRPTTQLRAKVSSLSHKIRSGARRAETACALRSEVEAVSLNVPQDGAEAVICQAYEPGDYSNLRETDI
T1 sequence (P43140 whole entry): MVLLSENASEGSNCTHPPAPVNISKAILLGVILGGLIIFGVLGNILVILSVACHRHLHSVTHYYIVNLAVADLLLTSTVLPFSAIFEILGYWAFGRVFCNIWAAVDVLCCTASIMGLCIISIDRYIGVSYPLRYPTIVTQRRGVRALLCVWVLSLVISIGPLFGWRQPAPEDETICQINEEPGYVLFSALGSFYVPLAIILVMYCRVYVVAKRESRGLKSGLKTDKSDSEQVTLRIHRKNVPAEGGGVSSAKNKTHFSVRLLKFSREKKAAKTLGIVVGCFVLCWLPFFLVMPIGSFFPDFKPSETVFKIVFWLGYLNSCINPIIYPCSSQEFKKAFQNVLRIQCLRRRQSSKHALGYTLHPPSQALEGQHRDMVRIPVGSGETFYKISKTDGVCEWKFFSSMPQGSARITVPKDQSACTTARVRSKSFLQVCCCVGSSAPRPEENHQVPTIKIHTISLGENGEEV
Briefly: Antagonist activity for Alpha-1 adrenergic receptor against norepinephrine in rat vas deferences. Format: functional.

For test [2], the target named is T2, Adrenergic receptor alpha-2 (Rattus norvegicus, UniProt P22086+P19328+P22909).
T2 sequence (P22086 whole entry): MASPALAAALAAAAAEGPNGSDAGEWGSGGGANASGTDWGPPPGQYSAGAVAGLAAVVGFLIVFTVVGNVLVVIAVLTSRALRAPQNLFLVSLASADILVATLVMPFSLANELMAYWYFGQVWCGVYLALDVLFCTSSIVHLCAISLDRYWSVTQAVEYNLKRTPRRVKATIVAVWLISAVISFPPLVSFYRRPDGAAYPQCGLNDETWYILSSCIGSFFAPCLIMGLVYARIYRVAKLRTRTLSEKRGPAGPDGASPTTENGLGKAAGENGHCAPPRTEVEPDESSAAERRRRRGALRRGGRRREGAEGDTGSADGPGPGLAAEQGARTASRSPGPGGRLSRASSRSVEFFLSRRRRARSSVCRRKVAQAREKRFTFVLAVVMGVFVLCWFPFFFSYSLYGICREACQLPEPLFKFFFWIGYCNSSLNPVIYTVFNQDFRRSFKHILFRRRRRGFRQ
T2 sequence (P19328 whole entry): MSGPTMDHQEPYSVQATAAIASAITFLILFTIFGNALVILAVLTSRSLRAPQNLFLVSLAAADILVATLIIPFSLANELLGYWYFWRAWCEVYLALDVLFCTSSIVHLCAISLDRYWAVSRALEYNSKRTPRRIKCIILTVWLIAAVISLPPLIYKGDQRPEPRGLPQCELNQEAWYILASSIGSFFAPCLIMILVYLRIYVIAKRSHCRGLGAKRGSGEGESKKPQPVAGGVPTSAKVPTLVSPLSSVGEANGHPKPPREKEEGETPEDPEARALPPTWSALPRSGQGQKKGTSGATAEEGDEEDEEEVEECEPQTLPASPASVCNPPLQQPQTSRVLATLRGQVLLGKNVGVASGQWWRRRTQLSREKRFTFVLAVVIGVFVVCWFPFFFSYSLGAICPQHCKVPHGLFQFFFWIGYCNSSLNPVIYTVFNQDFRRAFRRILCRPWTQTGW
T2 sequence (P22909 whole entry): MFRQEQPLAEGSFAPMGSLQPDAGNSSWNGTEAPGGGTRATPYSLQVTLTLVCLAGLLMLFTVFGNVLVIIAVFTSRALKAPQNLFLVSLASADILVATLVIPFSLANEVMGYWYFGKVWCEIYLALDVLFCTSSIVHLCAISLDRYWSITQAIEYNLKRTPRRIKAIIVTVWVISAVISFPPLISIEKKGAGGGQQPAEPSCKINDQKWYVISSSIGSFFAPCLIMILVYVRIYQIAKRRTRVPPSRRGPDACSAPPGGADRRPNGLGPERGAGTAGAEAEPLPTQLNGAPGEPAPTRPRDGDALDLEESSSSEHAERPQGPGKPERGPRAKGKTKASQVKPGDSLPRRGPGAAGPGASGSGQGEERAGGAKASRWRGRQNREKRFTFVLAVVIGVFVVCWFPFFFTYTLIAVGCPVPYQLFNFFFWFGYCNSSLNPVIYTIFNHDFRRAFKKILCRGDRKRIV
The experiment in a line: Antagonist activity for Alpha-2 adrenergic receptor against clonidine in rat vas deferences. Format: functional.

The species named for another test is Rattus norvegicus. Briefly: Compound was tested for its effect in reducing the mean blood pressure after 2 min in male wistar rats. Format: functional. Put shortly: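 Male Wistar rats (400–490 g) under equithesin (3 mL/kg, then 0.8 mL/kg ip, with supplements every 90–120 min). Dosing was a single pulse iv injection into the jugular vein of 100 μg/kg in 30 μL, flushed with 100 μL saline, after a vehicle-only control. Carotid mean arterial pressure was followed over time as % decrease, given as mean ± SE, with paired t test.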

In test [3] the target is T1, Adrenergic receptor alpha-1. The experiment in a line: Compound evaluated for antagonist activity to alpha-1 adrenergic receptor in a competitive assay against norepinephrine in rat vas deferences. The format is functional. Put shortly:
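Epididymal portion (14 mm) of male albino rat (175–200 g) vas deferens in Krebs with propranolol 1 μM and cocaine 10 μM, tension 0.4 g, equilibrated ≥1 h. Cumulative norepinephrine contraction curves: the first was discarded and the second was the control. A third curve followed 30 min antagonist incubation. Responses were taken as % of control maximum, corrected by untreated time-controls. Dose ratios at EC50 (three concentrations ×5) gave Schild pA2 with slope constrained to −1.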

The target of test [4] is T2, Adrenergic receptor alpha-2. Briefly: Compound evaluated for antagonist activity to alpha-2 adrenergic receptor in a competitive assay against clonidine in rat vas deferences. The format is functional. Put shortly: (§1)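 Male albino rat (175–200 g) vas deferens in 20 mL Krebs baths containing propranolol 1 μM and cocaine 10 μM, loading tension 0.5–0.8 g. Field stimulation at 0.1 Hz, 3-ms pulses, fixed 10–35 V. After ≥1 h equilibration, a cumulative clonidine curve (twitch inhibition) was run, then 30 min antagonist and a second curve. Time-matched controls were run. pA2 came from Schild plots (slope constrained to −1), three antagonist concentrations ×5, or van Rossum for two concentrations.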

Test [5] deals with Adrenergic receptor alpha-1 (Rattus norvegicus) (UniProt P15823+P23944+P43140). The experiment in a line: Selectivity ratio is the antilog of the difference between pA2 at alpha-1 and alpha-2 adrenergic receptors. Put shortly:
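Ratio calculated as the antilog of the difference between the pA2 values from the norepinephrine (α1, epididymal vas deferens) and clonidine (α2, field-stimulated vas deferens) Schild analyses in rat tissue.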

Test [6] deals with T2, Adrenergic receptor alpha-2. The experiment in a line: Compound evaluated for antagonist activity to Alpha-2 adrenergic receptor in a competitive assay against clonidine in rat vas deferences. The format is functional. Put shortly: as §1

In ChEMBL document CHEMBL1124337, “Structure-activity relationships in prazosin-related compounds. Effect of replacing a piperazine ring with an alkanediamine moiety on alpha 1-adrenoreceptor blocking activity” (J Med Chem, 1989) one finds pA2, Reduction and Ratio data, which are given here for 18 compounds.

By pA2 is commonly meant the negative logarithm of the molar antagonist concentration that doubles the agonist concentration needed for the same response. A low value points to lower antagonist potency. For `COc1cc2nc(N(C)CCCN(C)C(=O)c3ccco3)nc(N)c2cc1OC`, the pA2 was 7.41 in test [1] and 6.45 in test [2].

For the compound `COc1cc2nc(NCCCCCCN(C)C(=O)c3ccco3)nc(N)c2cc1OC`, the pA2 in test [1] turned out to be 8.17; in test [2], 5.76.

For the compound `COc1cc2nc(N(C)CCCCCN(C)C(=O)c3ccco3)nc(N)c2cc1OC`, the pA2 in test [1] is recorded as 8.83; in test [2], 6.68.

With `COc1cc2nc(N(C)CCCCCCN(C)C(=O)c3ccco3)nc(N)c2cc1OC`, the results for the pA2 in test [1] and in test [2] were 8.93 and 6.84, respectively. This compound had a Reduction in the test listed under Rattus norvegicus of 57.5%.

Consider `COc1cc2nc(NCCCCNC(=O)c3ccco3)nc(N)c2cc1OC`, for which the pA2 amounted to 8.25 in test [3] and 6.03 in test [4]. In addition, in test [5], the Ratio stood at 170.

Regarding `COc1cc2nc(N(C)CCCCN(C)C(=O)c3ccco3)nc(N)c2cc1OC`, the pA2 in test [1] amounted to 8.15; in test [2], 6.5.

Consider `COc1cc2nc(N(C)CCNC(=O)c3ccco3)nc(N)c2cc1OC`, for which the results for the pA2 in test [1] and in test [6] were 8.03 and 5.2, respectively.

As for `COc1cc2nc(NCCCCCCNC(=O)c3ccco3)nc(N)c2cc1OC`, the figures for the pA2 in test [3] and in test [4] were 7.88 and 4.51, respectively. In test [5], the Ratio turned out to be 2340.

With `COc1cc2nc(N(C)CCCCCCCCN(C)C(=O)c3ccco3)nc(N)c2cc1OC`, the pA2 in test [1] stood at 8.1; in test [2] it was 6.31.

`COc1cc2nc(N3CCN(C(=O)c4ccco4)CC3)nc(N)c2cc1OC` [PRAZOSIN]: the Reduction in the test listed under Rattus norvegicus was determined as 38.5%.

Turning to `COc1cc2nc(N(C)CCN(C)C(=O)c3ccco3)nc(N)c2cc1OC`, the figures for the pA2 in test [1] and in test [2] were 6.7 and 5.52, respectively.

On to `COc1cc2nc(NCCCCCCCNC(=O)c3ccco3)nc(N)c2cc1OC`, for which the pA2 is reported as 7.54 in test [1] and 5.04 in test [2].

In the case of `COc1cc2nc(NCCCCCCCCNC(=O)c3ccco3)nc(N)c2cc1OC`, the values for the pA2 in test [1] and in test [2] were 7.22 and 4.78, respectively.

On to `COc1cc2nc(NCCCCCNC(=O)c3ccco3)nc(N)c2cc1OC`, for which the pA2 in test [3] is on record as 7.72; in test [4], 5.01. In addition, in test [5], the Ratio is 513.

With `COc1cc2nc(NCCCNC(=O)c3ccco3)nc(N)c2cc1OC`, the pA2 is 8.01 in test [3] and 5.99 in test [4]. In test [5], the Ratio was 105.

Take `COc1cc2nc(NCCNC(=O)c3ccco3)nc(N)c2cc1OC`: the pA2 in test [1] turned out to be 8.28; in test [2] it was 5.37.

In the case of `COc1cc2nc(N(C)CCCCCCCN(C)C(=O)c3ccco3)nc(N)c2cc1OC`, the pA2 in test [1] was 8.6; in test [2], 6.55.

In the case of `COc1cc2nc(N(C)CCCCCCNC(=O)c3ccco3)nc(N)c2cc1OC`, the pA2 was found to be 8.53 in test [1] and 5.98 in test [2].
